In series [1] the target is D2 dopamine receptors (transfected HEK cells) (Homo sapiens, UniProt P14416). Description: Whole cell forskolin-dependent adenylyl cyclase inhibition assay, D2. The conditions noted are these: intrinsic activity. Format: cell-based. The method, boiled down:
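Transfected HEK cells were prelabelled with 2,8-3H-adenine in serum-free medium for 75 min at 37 °C. They were then incubated with test compound in serum-free medium containing 0.1 mM 3-isobutyl-1-methylxanthine for 20 min at 37 °C. The reaction was stopped with a solution of 10% trichloroacetic acid and 1 mM cyclic AMP, and accumulated 3H-cyclic AMP was measured.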

The target of series [2] is human D3 dopamine receptors expressed in HEK 293 cells (Homo sapiens, UniProt P35462). Description: Dopamine receptor filtration binding assay, [125I]-IABN competition, D3. The conditions noted are these: for D3 (Ki): mean Ki ± S.E.M., [125I]-IABN, HEK 293 membranes, unit printed in b5 only.
Series [3] deals with D3 dopamine receptors (transfected HEK cells) (Homo sapiens, UniProt P35462). In words: Whole cell forskolin-dependent adenylyl cyclase inhibition assay, D3. The format is cell-based. The conditions noted are these: for Functional classification at D3 dopamine receptors: compared to quinpirole; for %IA D3: intrinsic activity, compared to the full agonist quinpirole.
For series [4], the system named is P-gp expressed in Madin-Darby canine kidney (MDCK)-MDR1 cells. The conditions noted are these: efflux blocked with verapamil; cited from earlier work.
Series [5] is classed as in vivo, male Sprague Dawley rats.
[6] abbreviates: CycA […] mg/kg i.v. 30 min before tracer, 5 min post-injection.
Where [7] appears, read: CycA […] mg/kg i.v. 30 min before tracer, 30 min post-injection.
[8] abbreviates: control rats, i.v., 5 min post-injection.
The mark [9] stands for this setting: control rats, i.v., 30 min post-injection.
Setting [10] is: ratio of tracer uptake in CycA versus control group 30 min post injection.

Consider six compounds from article PMC3128788 (Nuclear medicine and biology, 2011).

Values joined by “and” are separate entries in the source; they are usually repeats but may differ in a detail not shown here. Equal values may be shown once. Marks after values point to notes of the source that are not given here.

D2 dopamine receptors (transfected HEK cells), sequence (P14416 whole entry): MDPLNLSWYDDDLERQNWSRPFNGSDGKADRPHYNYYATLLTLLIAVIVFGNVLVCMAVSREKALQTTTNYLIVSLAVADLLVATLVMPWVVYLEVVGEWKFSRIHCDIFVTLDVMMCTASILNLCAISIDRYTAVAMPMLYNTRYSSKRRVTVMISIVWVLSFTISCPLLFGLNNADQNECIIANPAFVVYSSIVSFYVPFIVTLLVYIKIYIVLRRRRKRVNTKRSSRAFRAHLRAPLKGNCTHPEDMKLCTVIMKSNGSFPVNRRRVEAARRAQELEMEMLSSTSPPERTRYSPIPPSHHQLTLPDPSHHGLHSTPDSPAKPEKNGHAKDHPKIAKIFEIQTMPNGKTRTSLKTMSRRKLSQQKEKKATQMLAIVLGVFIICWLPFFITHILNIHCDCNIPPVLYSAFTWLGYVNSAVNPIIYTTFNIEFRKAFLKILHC
human D3 dopamine receptors expressed in HEK 293 cells, sequence (P35462 whole entry): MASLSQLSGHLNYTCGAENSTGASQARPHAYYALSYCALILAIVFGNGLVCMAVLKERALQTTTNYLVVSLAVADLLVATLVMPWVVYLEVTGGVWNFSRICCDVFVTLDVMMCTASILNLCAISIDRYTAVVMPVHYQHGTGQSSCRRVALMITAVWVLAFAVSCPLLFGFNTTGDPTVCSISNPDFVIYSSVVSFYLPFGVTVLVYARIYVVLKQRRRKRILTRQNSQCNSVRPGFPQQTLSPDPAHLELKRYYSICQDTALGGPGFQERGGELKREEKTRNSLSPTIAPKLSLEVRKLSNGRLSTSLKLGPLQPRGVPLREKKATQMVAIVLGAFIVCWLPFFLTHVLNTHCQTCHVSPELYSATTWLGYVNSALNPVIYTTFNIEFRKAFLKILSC
D3 dopamine receptors (transfected HEK cells), sequence (P35462 whole entry): as above

Turning to `COc1ccccc1N1CCN(CCCCNC(=O)c2ccc(N(C)C)cc2)CC1` [Compound 6, 4-(dimethylamino)-N-(4-(4-(2-methoxyphenyl)piperazin-1-yl)butyl)benzamide], the “%IA D2” value in series [1] is recorded as 34 ± 3%. Also, the “D3 (Ki)” value in series [2] was “subnanomolar”. In addition, in series [3], the “Functional classification at D3 dopamine receptors” value (“Functional classification” for short) was “weak partial agonist/antagonist”.
For the compound `COc1ccccc1N1CCN(CCCCNC(=O)c2ccc(CCF)cc2)CC1` [Compound 7, 4-(2-fluoroethyl)-N-(4-(4-(2-methoxyphenyl)piperazin-1-yl)butyl)benzamide], in series [1], the “%IA D2” value was found to be 35 ± 1%. In addition, the “D3 (Ki)” value in series [2] is reported as “subnanomolar”.
With `CN(C)c1ccc(C(=O)NCCCCN2CCN(c3ccccc3OCCF)CC2)cc1` [Compound 8, 4-(dimethylamino)-N-(4-(4-(2-(2-fluoroethoxy)phenyl)piperazin-1-yl)butyl)benzamide], the “%IA D2” value in series [1] worked out at 66.3 ± 1%. Moreover, in series [2], the “D3 (Ki)” value is reported as “subnanomolar”. In addition, the “D2:D3 selectivity ratio” value in series [2] (selectivity for D3 versus D2 receptors) is on record as 23. Moreover, in series [3], the “Functional classification” value is “partial agonist”; the “%IA D3” value is 64.5 ± 8.3% and 64.5 ± 8%.
For `O=C(NCCCCN1CCN(c2ccccc2OCCF)CC1)c1ccc(-c2ccsc2)cc1` [Compound 9, N-(4-(4-(2-(2-fluoroethoxy)phenyl)piperazin-1-yl)butyl)-4-(thiophen-3-yl)benzamide], the “%IA D2” value in series [1] came out at 29.3 ± 7.3%. Further, in series [3], the “Functional classification” value was “weak partial agonist” and the “%IA D3” value was 34.4 ± 1.7%.
With `O=C(NC/C=C/CN1CCN(c2cccc(Cl)c2Cl)CC1)c1ccc(-c2ccccn2)cc1` [PG 01037], the “Substrate for P-gp” value in series [4] is “substrate for P-gp”.
On to `O=C(NCCCCN1CCN(c2ccccc2OCC[18F])CC1)c1ccc(-c2ccsc2)cc1` [[^18F]9, N-(4-(4-(2-(2-[^18F]fluoroethoxy)phenyl)piperazin-1-yl)butyl)-4-(thiophen-3-yl)benzamide], for which, in series [5] (setting [6]), the “Blood %ID/gram, 5 min CycA” value was 0.098 ± 0.009 %ID/gram; the “Bone %ID/gram, 5 min CycA” value is 0.162 ± 0.030 g %ID/gram; the “Fat %ID/gram, 5 min CycA” value stood at 0.046 ± 0.028 %ID/gram; the “Kidney %ID/gram, 5 min CycA” value is given as 1.913 ± 0.037 %ID/gram. Also, in series [5] (setting [6]), the “Liver %ID/gram, 5 min CycA” value amounted to 1.478 ± 0.336 %ID/gram; the “Lung %ID/gram, 5 min CycA” value was found to be 3.356 ± 0.261 %ID/gram; the “Muscle %ID/gram, 5 min CycA” value is given as 0.097 ± 0.0417 %ID/gram; the “Total brain %ID/gram, 5 min CycA” value is listed as 0.725 ± 0.022 %ID/gram. In series [5] (setting [7]), the “Blood %ID/gram, 30 min CycA” value is on record as 0.109 ± 0.019 %ID/gram; the “Bone %ID/gram, 30 min CycA” value is on record as 0.143 ± 0.016 %ID/gram; the “Fat %ID/gram, 30 min CycA” value turned out to be 0.093 ± 0.017 %ID/gram; the “Kidney %ID/gram, 30 min CycA” value is recorded as 1.397 ± 0.260 %ID/gram. Moreover, in series [5] (setting [7]), the “Liver %ID/gram, 30 min CycA” value was found to be 1.039 ± 0.124 %ID/gram; the “Lung %ID/gram, 30 min CycA” value is reported as 1.063 ± 0.182 %ID/gram; the “Muscle %ID/gram, 30 min CycA” value was found to be 0.108 ± 0.014 %ID/gram; the “Total brain %ID/gram, 30 min CycA” value stood at 0.504 ± 0.023 %ID/gram. Moreover, in series [5] (setting [8]), the “Blood %ID/gram, 5 min No Rx” value is 0.082 ± 0.027 %ID/gram; the “Bone %ID/gram, 5 min No Rx” value stood at 0.253 ± 0.001 %ID/gram; the “Fat %ID/gram, 5 min No Rx” value was determined as 0.028 ± 0.003 %ID/gram; the “Kidney %ID/gram, 5 min No Rx” value is 2.485 ± 0.608 %ID/gram. In series [5] (setting [8]), the “Liver %ID/gram, 5 min No Rx” value worked out at 1.430 ± 0.221 %ID/gram; the “Lung %ID/gram, 5 min No Rx” value is recorded as 4.026 ± 1.177 %ID/gram; the “Muscle %ID/gram, 5 min No Rx” value was determined as 0.083 ± 0.009 %ID/gram; the “Total brain %ID/gram, 5 min No Rx” value was 0.118 ± 0.001 %ID/gram. In series [5] (setting [9]), the “Blood %ID/gram, 30 min No Rx” value was found to be 0.104 ± 0.010 %ID/gram; the “Bone %ID/gram, 30 min No Rx” value is 0.220 ± 0.0494 %ID/gram; the “Fat %ID/gram, 30 min No Rx” value turned out to be 0.091 ± 0.0029 %ID/gram; the “Kidney %ID/gram, 30 min No Rx” value came out at 1.363 ± 0.0359 %ID/gram. In series [5] (setting [9]), the “Liver %ID/gram, 30 min No Rx” value was found to be 1.162 ± 0.1400 %ID/gram; the “Lung %ID/gram, 30 min No Rx” value is recorded as 1.313 ± 0.3574 %ID/gram; the “Muscle %ID/gram, 30 min No Rx” value came out at 0.083 ± 0.0139 %ID/gram; the “Total brain %ID/gram, 30 min No Rx” value was 0.095 ± 0.0208 %ID/gram. In addition, the “Bone activity levels from 5 min to 30 min (metabolic defluorination)” value in series [5] (normal rats) is recorded as “No accumulation”. Moreover, in series [5] (setting [10]), the “Blood CycA:No Rx” value was determined as 1.05, the “Bone CycA:No Rx” value is 0.65, the “Fat CycA:No Rx” value was 1.02 and the “Kidney CycA:No Rx” value turned out to be 1.03. Also, in series [5] (setting [10]), the “Liver CycA:No Rx” value is reported as 0.89, the “Lung CycA:No Rx” value was 0.81, the “Muscle CycA:No Rx” value is recorded as 1.24 and the “Total brain CycA:No Rx” value is listed as 5.33 ^h.
